Compound activity (PubChem BioAssay)
Only some compounds are listed: those with a hit (about 1.9% of all), similar ones and a draw of the others.
Rin1 Abl inh = inhibitors of Rin1-Abl protein binding, primary screen, biochemical, TR-FRET; Tyrosine-protein kinase ABL1 (Homo sapiens) + Ras and Rab interactor 1 (Homo sapiens), …; inhibition, % at 7.35 µM; 360,000 tested, 0.4% active; AID 588664, 2011; in the data active = inhibition above about 5%, passing the limit was not always enough
Rpn11 inh = Rpn11 (PSMD14) deubiquitinase inhibitors, primary screen, biochemical, fluorescence polarization, uHTS | 26S proteasome non-ATPase regulatory subunit 14 (Homo sapiens), O00487 | human 26S proteasome, Ub4-pepOG fluorescence polarization; 20S core pre-blocked with epoxomicin | inhibition, % at 20 µM | 360,000 tested, 0.59% active | AID 588493, 2011;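 active = inhibition at 20 µM, scaled to each plate's controls, above about 33%, limit read from the data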
ABHD5 PLIN5 PPI = ABHD5-PLIN5 interaction inhibitors, primary screen, cell lysate, split luciferase complementation, luminescence | 360,000 tested, 0.78% active | Split G. princeps luciferase complementation, 4 h | inhibition, % at 4 µM | AID 602281, 2012;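 active = inhibition above the mean inhibition across every tested compound plus 3 SD, cut at about 22% in these data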
Target sequence (Q00G26 whole entry, looked up): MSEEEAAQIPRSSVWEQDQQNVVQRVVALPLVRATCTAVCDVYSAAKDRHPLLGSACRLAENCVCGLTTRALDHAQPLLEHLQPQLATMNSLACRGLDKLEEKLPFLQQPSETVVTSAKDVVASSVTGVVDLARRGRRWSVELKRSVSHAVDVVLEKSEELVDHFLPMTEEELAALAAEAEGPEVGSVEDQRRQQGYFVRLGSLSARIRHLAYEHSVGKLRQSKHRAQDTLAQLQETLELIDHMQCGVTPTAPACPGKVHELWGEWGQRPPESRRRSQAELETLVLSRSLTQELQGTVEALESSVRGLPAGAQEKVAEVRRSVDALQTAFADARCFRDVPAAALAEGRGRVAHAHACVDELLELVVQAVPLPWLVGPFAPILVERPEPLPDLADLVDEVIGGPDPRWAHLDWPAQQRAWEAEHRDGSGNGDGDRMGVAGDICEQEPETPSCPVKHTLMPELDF
Target sequence (Q8WTS1 whole entry, looked up): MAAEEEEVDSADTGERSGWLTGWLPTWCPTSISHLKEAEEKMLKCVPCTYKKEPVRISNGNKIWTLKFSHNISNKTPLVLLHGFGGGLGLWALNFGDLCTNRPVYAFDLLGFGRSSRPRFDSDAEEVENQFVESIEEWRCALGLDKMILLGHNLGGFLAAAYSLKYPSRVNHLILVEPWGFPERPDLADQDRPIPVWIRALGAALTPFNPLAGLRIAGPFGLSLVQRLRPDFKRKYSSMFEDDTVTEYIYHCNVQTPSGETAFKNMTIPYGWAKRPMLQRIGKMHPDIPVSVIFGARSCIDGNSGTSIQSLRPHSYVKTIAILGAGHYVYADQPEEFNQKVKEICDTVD
NadD block = inhibitors of S. aureus NadD, primary screen, biochemical, colorimetric, uHTS. purified NadD enzyme, colorimetric absorbance read-out. inhibition, % at 20 µM. 360,000 tested, 0.78% active. AID 602399, 2012; in the data active = inhibition above about 26%
XiGFP reactiv = activators of inactive X chromosome reactivation, primary screen, imaging, XiGFP fibroblasts, GFP high-content imaging, set 2; 360,000 tested, 0.055% active; XiGFP mouse fibroblasts, % GFP-positive cells imaging, 3 d; cells co-treated with 5-aza-dC sensitizer; scaled so ellipticine positive control = 100%; AID 743238, 2013; activation, % at 7.58 µM;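 active = mean normalized replicate activation at least 10% and every replicate at or above 10%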
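System: 68-5-11 XiGFP fibroblast line | Buffer or medium: DMEM containing 5-aza-dC | Compound: Single point | Times: Compounds 3 days, fix/stain 15 min at room temperature | Benchmarks: Positive control ellipticine, 6 µM final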
Each line names hits and unclear results; the compound was inactive in the other large screens.

CN(C(=O)c1ccc(NC(=O)Cc2ccc(NC(=O)C3CCN(C(=O)C4CCCCC4)CC3)cc2)cc1)C1CCCC1	none
COc1ccc(-c2nnc(NC(=O)c3ccc(S(=O)(=O)N4CCCc5ccccc54)cc3)o2)cc1	NadD block 86 (no result: XiGFP reactiv)
Clc1ccc2c(c1)C(N1CCNCC1)Cc1ccccc1S2 (stereo not drawn)	ABHD5 PLIN5 PPI 32.8 (no result: XiGFP reactiv)
CCOC(=O)N1CCN(CC(=O)Nc2nc3ccccc3s2)CC1	none
CC(C)C[C@H](N)c1nnc(S(=O)(=O)Cc2ccc(F)cc2)o1	ABHD5 PLIN5 PPI 31.1 (no result: XiGFP reactiv)
Cc1ccccc1N1CC(C(=O)Nc2ccc(S(=O)(=O)N3CCOCC3)cc2)CC1=O (stereo not drawn)	none
CN(CCc1ccccc1)C(=O)c1ccc(NC(=O)Cc2ccc(NC(=O)C3CCCN(C(=O)c4ccccc4)C3)cc2)cc1 (stereo not drawn)	none
CCCC#Cc1ccc([C@@H]2[C@@H](CO)N3C(=O)CN(C(=O)Nc4ccccc4)C[C@H]23)cc1	none (no result: Rin1 Abl inh, Rpn11 inh, ABHD5 PLIN5 PPI, NadD block)
Oc1cc(CNCc2ccccc2)c(O)cc1CNCc1ccccc1	NadD block 57.3
N#C/C(=C\c1ccc(N2CCCCC2)o1)C(=O)Nc1cccc(Br)c1	XiGFP reactiv 93.7 (not shown: Rpn11 inh)
CC1=NN(c2nc(-c3ccc(C)cc3)cs2)C(=O)C1N=Nc1cccc(O)c1 (stereo not drawn)	NadD block 38.3
COC(=O)C1=C(C)NC(=O)/C1=C\c1cc(C)n(-c2cccc(C)c2)c1C	NadD block 32.3 (no result: XiGFP reactiv)
CC(C)NC(=O)N(C)C[C@H]1Oc2c(NC(=O)C3CCOCC3)cccc2C(=O)N([C@@H](C)CO)C[C@@H]1C	none (no result: Rin1 Abl inh, Rpn11 inh, ABHD5 PLIN5 PPI, NadD block)
N#Cc1cccc(-c2ccc(C3[C@H]4CNC[C@@H]3N4Cc3ccc4c(c3)OCO4)cc2)c1 (stereo partly drawn)	none (no result: Rin1 Abl inh, Rpn11 inh, ABHD5 PLIN5 PPI, NadD block)
CC(=O)Nc1ccc(Nc2ncnc3c2cnn3-c2ccccc2)cc1	none (no result: XiGFP reactiv)
O=C(Cn1c2[n+](c3ccc(C(F)(F)F)cc31)CCCCC2)Nc1ccc(Br)cc1	ABHD5 PLIN5 PPI 96.4 (no result: XiGFP reactiv)
O=C(Nc1ccc(O)cc1C(=O)O)c1ccc(NC(=O)c2ccco2)cc1	none
CO[C@@H]1CN(C)C(=O)c2cc(NC(C)=O)ccc2OC[C@@H](C)N(Cc2cccc(F)c2)C[C@@H]1C	none (no result: Rin1 Abl inh, Rpn11 inh, ABHD5 PLIN5 PPI, NadD block)
OC[C@@H]1CN(Cc2ccncc2)C[C@H](n2cnc3c(NC4CC4)ncnc32)O1	none
CC(Sc1nnc(NCc2ccccc2)s1)C(=O)Nc1ccc2c(c1)C(=O)c1ccccc1C2=O (stereo not drawn)	NadD block 38.4
CN1C(=O)c2cc(NC(=O)C3CC3)ccc2OC[C@H]2O[C@H](CC(=O)O)CC[C@@H]21	none (no result: Rin1 Abl inh, Rpn11 inh, ABHD5 PLIN5 PPI, NadD block)
CCCC(=O)N1CCC2(CC1)CN(C(=O)CC)[C@H](CO)c1c2c2ccc(OC)cc2n1C	none (no result: Rin1 Abl inh, Rpn11 inh, ABHD5 PLIN5 PPI, NadD block)
CN(C(=O)c1cccc(NC(=O)Cc2ccc(NC(=O)C3CCN(C(=O)C4CCCCC4)CC3)cc2)c1)C1CC1	none (no result: XiGFP reactiv)
Nc1nc(O)c(N=Nc2ccc(S(N)(=O)=O)cc2)c(=O)[nH]1	none (no result: Rin1 Abl inh, Rpn11 inh, ABHD5 PLIN5 PPI, NadD block)
Cc1cc(-c2csc(N)n2)c(C)n1-c1ccc(Cl)c(Cl)c1	NadD block 36.2
Cc1cc(C)c2c(=O)n(CC(=O)Nc3cccc(Cl)c3C)sc2n1	ABHD5 PLIN5 PPI 48.2
C[C@@H]1CN(C)C(=O)c2cccc(N)c2O[C@@H]1CN(C)C	none (no result: Rin1 Abl inh, Rpn11 inh, ABHD5 PLIN5 PPI, NadD block)
COc1ccccc1NC(=O)c1cc2cc(Br)ccc2cc1O	NadD block 30
C[C@@H]1CCCCO[C@@H](CN(C)C(=O)c2ccncc2)[C@@H](C)CN([C@@H](C)CO)C(=O)c2cc(NC(=O)c3ccccc3)ccc2O1	none (no result: Rin1 Abl inh, Rpn11 inh, ABHD5 PLIN5 PPI, NadD block)
COc1ccc2nc(Nc3nc(CSc4ccc(C)cc4)cc(=O)[nH]3)nc(C)c2c1	none
Cc1ccc(N=C2NC(=O)/C(=C/C=C/c3ccco3)S2)cc1	NadD block 34
CCSc1nnc(NC(=O)CSc2sc3c(O)cc(=O)[nH]c3c2C#N)s1	Rpn11 inh 59
CC(O)(c1ccc(F)c(F)c1)c1nc(-c2ccoc2)cs1 (stereo not drawn)	ABHD5 PLIN5 PPI 22.2
Cc1cc(C)c(Nc2cc(S(=O)(=O)O)c(N)c3c2C(=O)c2ccccc2C3=O)c(C)c1	NadD block 30.2
COc1ccc(NC(=O)/C(N=Nc2ccc(Cl)c(S(=O)(=O)Nc3ccc(Cl)cc3)c2)=C(\C)O)cc1	NadD block 31
N=C1/C(=C\c2ccc(OC(=O)c3ccc(F)cc3)cc2)C(=O)N=C2SC(N3CCCC3)=NN12	NadD block 51.4
O=C(N/N=C\c1c(O)ccc2ccccc12)c1ccc(S(=O)(=O)N2CCCCC2)cc1	NadD block 45.7, XiGFP reactiv 48.2 (not shown: Rpn11 inh)
CC1(C)CC(=O)C(C(c2cc([N+](=O)[O-])ccc2Cl)C2C(=O)CC(C)(C)CC2=O)C(=O)C1	none
CCCN(C)C[C@H]1OCCCC[C@H](C)Oc2ccc(NS(C)(=O)=O)cc2C(=O)N([C@H](C)CO)C[C@H]1C	none (no result: Rin1 Abl inh, Rpn11 inh, ABHD5 PLIN5 PPI, NadD block)
Cc1ccc(NC(=O)/C(C#N)=C/c2ccc(C)s2)c(C)c1	none (not shown: Rpn11 inh, XiGFP reactiv)
Cc1cc(/C=N/NC(=O)Cn2c3ccccc3c(=O)c3ccccc32)c(C)n1-c1ccc(Cl)cc1	NadD block 49
COc1ccc(N=C2NC(=O)/C(=C\C=C\c3ccccc3)S2)cc1	NadD block 26
O=c1c(O)c(-c2cc(O)c(O)c(O)c2)oc2cc(O)cc(O)c12	Rin1 Abl inh 55
NS(=O)(=O)c1ccc(N=Nc2c(O)c(C(=O)O)cc3ccccc23)cc1	NadD block 31.0
O=C1NCCOCn2nncc2CC[C@H]1Cc1ccccc1	none (no result: Rin1 Abl inh, Rpn11 inh, ABHD5 PLIN5 PPI, NadD block)
CC(C)CC(=O)/C(=C\c1ccc(Cl)cc1Cl)n1cncn1	ABHD5 PLIN5 PPI 95.3 (no result: XiGFP reactiv)
CN1/C(=C/c2cccc[n+]2CCO)Sc2ccccc21	none
C[C@@H]1CN([C@H](C)CO)C(=O)c2cccc(NC(=O)CCCCCC(=O)Nc3ccccc3N)c2O[C@H]1CN(C)C(=O)Nc1ccc(F)cc1	none (no result: Rin1 Abl inh, Rpn11 inh, ABHD5 PLIN5 PPI, NadD block)
Cc1sc(-n2c(C)cc(/C=C3\SC(=S)NC3=O)c2C)c(C#N)c1C	NadD block 24.6 (not shown: Rpn11 inh, XiGFP reactiv)
CC[n+]1c(C=C2C=C(C)OC(C)=C2)sc2ccccc21	XiGFP reactiv 57
Cn1cc(/C=C/c2cc[n+](C)cc2)c2cc(Cl)ccc21	XiGFP reactiv 48.6 (not shown: Rpn11 inh)
Nc1c(C(=O)NCC2CCCO2)sc2nc3c(c(-c4ccco4)c12)CC/C3=C\c1ccco1 (stereo not drawn)	Rin1 Abl inh 5.6, NadD block 93
COc1ccc(-n2c(C)cc(-c3csc(N)n3)c2C)cc1	NadD block 33.2 (no result: XiGFP reactiv)
CC(C)OC(=O)/C(C#N)=C/c1ccc(-c2ccc(SC(F)F)cc2)o1	Rpn11 inh 57
O=c1[nH][nH]c2c(N=Cc3ccccc3O)ccc(F)c12	Rin1 Abl inh 17 (no result: XiGFP reactiv)
